Data from ChEMBL document CHEMBL2010735, “Bioactive hydroanthraquinones and anthraquinone dimers from a soft coral-derived Alternaria sp. fungus” (J Nat Prod, 2012).
In brackets after ≈: the same amount, converted by molar mass.

How the values were obtained:
HCT-116 = assay: Cytotoxicity against human HCT116 cells after 6 days by MTT assay; type: functional, cell-based; details: HCT-116, 144 h
[1] = Cytotoxicity against human MCF7/ADR cells after 6 days by MTT assay; type: functional, cell-based; details: NCI/ADR-RES, 144 h
[2] = Cytotoxicity against human Hep3B cells after 6 days by MTT assay; type: functional, cell-based, Hep 3B2; details: 144 h
HepG2 = assay: Cytotoxicity against human HepG2 cells after 6 days by MTT assay; type: functional, cell-based; details: HepG2, 144 h
PC-3 = assay: Cytotoxicity against human PC3 cells after 6 days by MTT assay; type: functional, cell-based; details: PC-3, 144 h
[3] = tested on: Porcine reproductive and respiratory syndrome virus; assay: Antiviral activity against Porcine reproductive and respiratory syndrome virus infected in CRL11171 cells assessed as inhibition of viral replication by RT-PCR analysis; type: functional, cell-based
Staphylococcus = assay: Antibacterial activity against Staphylococcus albus after 18 hrs by MTT assay; type: functional; details: in the assay text read “by broth dilution assay” for “by MTT assay”
How it was run: (§1)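 Conventional broth dilution assay against a panel of nine bacterial strains including E. coli and S. albus; V. parahemolyticus also used as pathogenic test organism.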

Vibrio parahaemolyticus = assay: Antibacterial activity against Vibrio parahaemolyticus after 18 hrs by MTT assay; type: functional; details: in the assay text read “by broth dilution assay” for “by MTT assay”; how it was run: as §1
Escherichia coli = assay: Antibacterial activity against Escherichia coli after 18 hrs by MTT assay; type: functional; details: in the assay text read “by broth dilution assay” for “by MTT assay”; how it was run: as §1

IC50 [3] | MIC (Staphylococcus) | MIC (Escherichia coli) | Compound | IC50 (HCT-116) | IC50 [1] | IC50 [2] | IC50 (HepG2) | IC50 (PC-3) | MIC (Vibrio parahaemolyticus)
 |  |  | COc1cc(O)c2c(c1)[C@H](O)[C@H]1C[C@](C)(O)[C@H](OC(C)=O)C[C@@H]1C2=O | > 100 µM | > 100 µM | > 100 µM | > 100 µM | > 100 µM | 
 |  |  | COc1cc(O)c2c(c1)[C@H](O)[C@@H]1C[C@](C)(O)[C@H](O)C[C@H]1C2=O (relative stereo) | > 100 µM | > 100 µM | > 100 µM | > 100 µM | > 100 µM | 
 |  |  | COc1cc(O)c2c(c1)[C@H](O)[C@@H]1C(=C[C@@H](O)[C@@](C)(O)[C@@H]1O)C2=O (relative stereo) | > 100 µM | > 100 µM | > 100 µM | > 100 µM | > 100 µM | 
65 µM |  |  | COc1cc(O)c2c(c1)[C@@H](O)[C@H]1C[C@](C)(O)[C@H](O)C[C@@H]1C2=O (relative stereo) [TETRAHYDROALTERSOLANOL C] | > 100 µM | > 100 µM | > 100 µM | > 100 µM | > 100 µM | 
 |  |  | COc1cc(O)c2c(c1)[C@H](O)[C@H]1C[C@](C)(O)[C@@H](O)C[C@@H]1C2=O (relative stereo) [TETRAHYDROALTERSOLANOL E] | > 100 µM | > 100 µM | > 100 µM | > 100 µM | > 100 µM | 
39 µM | > 20 µM | 2.5 µM (≈ 1.55 µg/mL) | COc1cc(O)c2c(c1)C(=O)c1cc(C)c(O)c(-c3c(OC)cc4c(c3O)C(=O)C3=C(C4=O)[C@@H](O)[C@](C)(O)[C@H](O)[C@H]3O)c1C2=O [ALTERPORRIOL C] | 24 µM | 98 µM | 51 µM | 53 µM | 27 µM | 2.5 µM (≈ 1.55 µg/mL)
 |  |  | COc1cc(O)c2c(c1)C(=O)c1cc(C)c(O)c(-c3c(OC)cc4c(c3O)C(=O)C3=C(C4=O)[C@@H](O)[C@](C)(O)[C@H](O)C3)c1C2=O [ALTERPORRIOL P] | 8.6 µM | 23 µM | 21 µM | 20 µM | 6.4 µM | 
22 µM |  |  | COc1cc(O)c2c(c1)C(=O)c1cc(C)c(O)c(-c3c(OC)cc4c(c3O)C(=O)c3cc(O)c(C)cc3C4=O)c1C2=O [ALTERPORRIOL Q] |  |  |  |  |  | 
 |  |  | COc1cc(O)c2c(c1)C(=O)C1=C(C[C@@H](O)[C@@](C)(O)C1)C2=O [ALTERSOLANOL B] | > 100 µM | > 100 µM | > 100 µM | > 100 µM | > 100 µM | 
 | 12 µM (≈ 3.84 µg/mL) | 0.62 µM (≈ 0.199 µg/mL) | COc1cc(O)c2c(c1)C(=O)C1=C(C[C@@H](O)[C@@](C)(O)[C@@H]1O)C2=O [ALTERSOLANOL C] | 2.2 µM | 3.2 µM | 8.2 µM | 8.9 µM | 7.6 µM | 1.25 µM (≈ 0.4 µg/mL)
 |  |  | COc1cc(O)c2c(c1)[C@H](O)[C@@H]1[C@H](C[C@@H](O)[C@@](C)(O)[C@@H]1O)C2=O [ALTERSOLANOL L] | > 100 µM | > 100 µM | > 100 µM | > 100 µM | > 100 µM | 
 |  |  | COc1cc(O)c2c(c1)[C@H](O)[C@@H]1[C@@H](C2=O)[C@H](O)[C@@H](O)[C@@](C)(O)[C@@H]1O [AMPELANOL] | > 100 µM | > 100 µM | > 100 µM | > 100 µM | > 100 µM | 
 | 0.31 µM (≈ 0.103 µg/mL) | 0.62 µM (≈ 0.205 µg/mL) | O=C(O)c1cn(C2CC2)c2cc(N3CCNCC3)c(F)cc2c1=O [CIPROFLOXACIN] |  |  |  |  |  | 0.16 µM (≈ 0.053 µg/mL)
 |  |  | COc1cccc2c1C(=O)c1c(O)c3c(c(O)c1C2=O)C[C@@](O)(C(=O)CO)C[C@@H]3O[C@H]1C[C@H](N)[C@@H](O)[C@H](C)O1 [EPIRUBICIN] | 0.82 µM | 1.65 µM | 0.96 µM | 1.65 µM | 0.46 µM | 
 | 15 µM (≈ 4.26 µg/mL) | 2.3 µM (≈ 0.654 µg/mL) | COc1cc(O)c2c(c1)C(=O)c1cc(C)c(O)cc1C2=O [MACROSPORIN] |  |  |  |  |  | 5 µM (≈ 1.42 µg/mL)
 |  |  | COc1cc(O)c2c(c1)[C@H](O)[C@H]1C[C@](C)(O)[C@H](O)C[C@@H]1C2=O [TETRAHYDROALTERSOLANOL B] | > 100 µM | > 100 µM | > 100 µM | > 100 µM | > 100 µM | 
